The values below come from PMC4160413 (Cancer cell, 2014).

Read-outs that look alike come from different tables or passages of the source.

The subject of one data set is MYCN and p-Histone H3. Briefly: Immunoblot screen of MYCN and p-H3 in Kelly cells. Format: cell-based. The note with it: 1 μM, 24 hr. The method, boiled down: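 Kelly cells in RPMI with 10% FBS, given one of 32 compounds at 1 μM for 24 hr. Lysis in Cell Signaling buffer with 1% SDS, then sonication and boiling in LDS sample buffer. Immunoblots probed for MYCN, Histone H3, P-Histone H3 (S10), Aurora A and GAPDH. Bands quantified by densitometry and expressed as percent of untreated control.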

The test system of a further data set is SK-N-BE(2) cells. Kind of data set: Cell cycle by flow cytometry. Type of data set: cell-based. A digest of the protocol: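 SK-N-BE(2) cells in RPMI with 10% FBS, exposed to test compound for the stated time. EdU pulse before harvest: 2 hours per methods, 1 hr in the 6 hr, 1 μM experiment. Detection used the Click-iT EdU flow kit plus propidium iodide staining, read on a FACSCalibur. Gating was done in Cytobank.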

In data set [1] the test system is MYCN. Briefly: Immunoblot of MYCN in SHEP cells expressing MYCN WT or T58A/S62A. Type of data set: cell-based. Conditions: 24 hr; for wild-type MYCN protein level: SHEP MYCN WT. For orientation: In western blotting, separated proteins are transferred to a membrane and probed.
Data set [2] has as its system panel 169 distinct tumor-derived cell lines. Briefly: Screen of 169 tumor-derived cell lines. Conditions: for susceptibility of MYCN-amplified versus non-amplified cell lines: 93 lines with MYCN copy number. Type of data set: cell-based.
The next data set deals with T1, Aurora A (Homo sapiens, UniProt O14965, T287D).
T1 sequence (O14965 123-390 T287D): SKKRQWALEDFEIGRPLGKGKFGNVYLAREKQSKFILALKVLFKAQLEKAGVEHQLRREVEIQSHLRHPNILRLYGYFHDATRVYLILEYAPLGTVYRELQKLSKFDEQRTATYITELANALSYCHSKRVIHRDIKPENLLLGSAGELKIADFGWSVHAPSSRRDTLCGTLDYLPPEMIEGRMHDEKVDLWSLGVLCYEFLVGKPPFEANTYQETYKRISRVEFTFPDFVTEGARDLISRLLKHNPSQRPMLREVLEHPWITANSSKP
Kind of data set: In vitro kinase assay with purified Aurora A protein. Conditions: structure-activity comparison. Format: biochemical.

For data set [3], the system named is MYCN. Briefly: Immunoblot of MYCN protein in SK-N-BE. Type of data set: cell-based. The note with it: SK-N-BE(2) cells, 1 μM, 24 hr.
For data set [4], the system named is SK-N-BE(2) MYCN-amplified neuroblastoma cells. Kind of data set: CyQUANT viability assay, 72 hr, SK-N-BE. Format: cell-based. The note with it: read-out: cellular EC50 at 72 hr.
The test system of data set [5] is Kelly MYCN-amplified neuroblastoma cells. Briefly: CyQUANT viability assay, 72 hr, Kelly. Format: cell-based. The note with it: read-out: cellular EC50 at 72 hr.
Data set [6] is described as follows: Pharmacokinetic study in mice. Format: in vivo. A digest of the protocol:
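Test compound formulated at 20 mg/ml in 7.5% DMSO / 92.5% PEG300 and given to mice. Compound levels determined by LC-MS/MS.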

Data set [7] has as its system MYCN-amplified SMS-KCN xenografts. Briefly: MYCN-amplified SMS-KCN neuroblastoma xenograft. Type of data set: in vivo, mice. The note with it: 60 mg/kg for 2 days. The method, boiled down: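 NOD scid gamma mice received 10⁶ SMS-KCN cells in growth media with 50% Geltrex, implanted into the renal capsule. Tumors were palpable at 21 days post implantation. Mice were then dosed at 60 mg/kg for two days, and tumors were harvested and flash frozen. MYCN protein was measured by immunoblot and compared by two-tailed Student's t-test (mean ± SEM).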

Data set [8] concerns MYCN-expressing SHH-subtype medulloblastoma allograft. Kind of data set: SHH-subtype medulloblastoma subcutaneous allograft. Type of data set: in vivo, mice. Conditions: 25 mg/kg twice per week. A digest of the protocol:
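Homozygous nu/nu mice carried flank subcutaneous allografts of SHH-subtype MYCN-expressing medulloblastoma (10⁶ cells per mouse). Dosing began at 25 mm³ tumor volume (~14 days): vehicle (5% DMSO in PEG300; n=6) or 25 mg/kg (formulated at 7.5 mg/ml; n=4), intraperitoneally twice weekly for up to three weeks. Endpoint was 2.0 cm maximum tumor length. Tumor burden compared by two-tailed t-test, survival by log-rank test.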

For the next data set, the target named is T2, MYCN-Aurora A complex (Homo sapiens, UniProt O14965).
T2 sequence (O14965 1-403): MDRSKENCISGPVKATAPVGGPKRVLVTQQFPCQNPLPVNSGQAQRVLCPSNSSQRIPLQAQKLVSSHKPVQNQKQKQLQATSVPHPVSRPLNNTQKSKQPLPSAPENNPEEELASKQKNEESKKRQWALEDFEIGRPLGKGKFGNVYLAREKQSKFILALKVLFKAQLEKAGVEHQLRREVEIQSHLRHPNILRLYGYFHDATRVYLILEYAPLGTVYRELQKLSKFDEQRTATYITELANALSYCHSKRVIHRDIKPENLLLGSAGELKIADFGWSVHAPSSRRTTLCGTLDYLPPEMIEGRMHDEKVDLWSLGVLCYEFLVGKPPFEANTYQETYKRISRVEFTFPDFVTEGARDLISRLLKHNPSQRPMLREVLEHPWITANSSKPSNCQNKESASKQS
Kind of data set: MYCN immunoprecipitation. Format: cell-based. The note with it: for dissociation of the MYCN-Aurora A complex: IMR32 cells, 2 hr drug, MG-132 4 hr.

Data set [9] deals with GFP- and MYCN-transduced SH-EP neuroblastoma cells. Briefly: Viability of SHEP cells transduced with MYCN or GFP, 72 hr. Conditions: MYCN- vs GFP-transduced SH-EP. Format: cell-based.
For data set [10] the following is noted: same dose (20 mg/kg); ref Carol et al., 2011; cited from earlier work.
Setting [11] is: CD532 1 μM 4 hr, MLN8237 0.1 μM 4 hr, JQ1 2 μM 24 hr.

For `Cc1cc(Nc2cc(N3CCN(C)CC3)nc(Sc3ccc(NC(=O)C4CC4)cc3)n2)[nH]n1` [VX-680], in the data set on MYCN and p-Histone H3, the “Histone H3 phosphorylation” value is “blocked Histone H3 phosphorylation” and the MYCN protein level result is reported as “very modest effects”. Moreover, the cell cycle effect entry with SK-N-BE(2) cells (1 μM, 4 or 6 hr) is “G2/M arrest”. Moreover, in the data set on MYCN [1], the “wild-type MYCN protein level” value is “little effect”.
Regarding `Cc1sc2c(c1C)C(c1ccc(Cl)cc1)=N[C@@H](CC(=O)OC(C)(C)C)c1nnc(C)n1-2` [JQ1, reference compound], the cell cycle effect result with SK-N-BE(2) cells (setting [11]) is “downregulation of MYCN, blockade of S-phase entry, and accumulation of cells in G0/G1”. Also, in data set [2], the “susceptibility of MYCN-amplified versus non-amplified cell lines” value is “significantly more susceptible”.
With `Cc1cc(Nc2cc(C3CCCC3)[nH]n2)nc(Nc2ccc(NC(=O)Nc3cccc(C(F)(F)F)c3)cc2)n1` [CD15], at Aurora A, the “cell-free potency against Aurora A relative to CD532” value was “maintained”. Besides, in the data set on MYCN [3], the “efficacy against MYCN (MYCN loss) relative to CD532” value is recorded as “maintained”.
As to `O=C(Nc1ccc(Nc2nccc(Nc3cc(C4CCCC4)[nH]n3)n2)cc1)Nc1cccc(C(F)(F)F)c1` [CD532], the EC50 (usually the concentration needed to bring the measured effect to its halfway point) came to 223 nM in [4] and 147 nM in data set [5]. For the same molecule, the serum half-life in data set [6] is reported as ~ 1.5 hr. In data set [6] (20 mg/kg), this molecule gave an AUC0-24 of 27 µM·h. In data set [7], the “MYCN protein level in xenograft tumors” value was “decreased levels of MYCN protein”. In data set [8], the “tolerability of dosing regimen” value is “without obvious short or long-term toxicity or weight loss”. In [8] (intraperitoneal), the “MYCN levels in tumors” value is listed as “substantially reduced MYCN levels”. For the same molecule, the survival entry in [8] (intraperitoneal) is “extended survival”. Also, the tumor burden entry in [8] (intraperitoneal) is “reduced tumor burden”. In addition, the cell cycle effect entry in the data set on SK-N-BE(2) cells (1 μM, 4 or 6 hr) is “potent loss of S-phase entry”; in the data set with SK-N-BE(2) cells (setting [11]) it was “rapid and potent loss of S-phase”. Further, the “dissociation of the MYCN-Aurora A complex” value at MYCN-Aurora A complex was “dose-dependent and complete dissociation”. At MYCN-Aurora A complex (specificity control), the MYCN-MAX binding result is “did not affect”. In addition, in data set [2], the “susceptibility of MYCN-amplified versus non-amplified cell lines” value was “significantly more susceptible”. Besides, in [2] (most cell lines), the “EC50s in cell line panel” value was “nanomolar range”. In [9], the “effect of MYCN transduction on sensitivity” value is listed as “conferred sensitivity”. Besides, the “MYCN T58A/S62A protein degradation” value in the data set on MYCN [1] (SHEP MYCN T58A/S62A) is reported as “less effective”. The “wild-type MYCN protein level” value in the data set on MYCN [1] is given as “dose-dependently decreased”.
Take `O=C(Nc1ccccc1)Nc1ccc(Nc2nccc(Nc3cc(C4CCCC4)[nH]n3)n2)cc1` [CD25]: the “cell-free potency against Aurora A relative to CD532” value on Aurora A was “retained potency”. Besides, the “efficacy against MYCN (MYCN loss) relative to CD532” value with MYCN [3] is reported as “less effective than CD532”.
`COc1cc(Nc2ncc3c(n2)-c2ccc(Cl)cc2C(c2c(F)cccc2OC)=NC3)ccc1C(=O)O` [MLN8237]: the “Histone H3 phosphorylation” value with MYCN and p-Histone H3 is recorded as “blocked Histone H3 phosphorylation”. Also, in the data set with MYCN and p-Histone H3, the MYCN protein level result was “very modest effects”. In addition, the cell cycle effect entry in the data set with SK-N-BE(2) cells (1 μM, 4 or 6 hr) was “G2/M arrest”; in the data set with SK-N-BE(2) cells (setting [11]) it was “accumulation of cells in G2 and M phase”. Also, the “dissociation of the MYCN-Aurora A complex” value at MYCN-Aurora A complex is listed as “only modestly disrupted”. In addition, the AUC0-24 in data set [10] was 78.4 µM·h.
